Data published in PubChem BioAssay.
The source made the active and inactive calls.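 Rule for the calls, unless noted: active = growth inhibition above a set limit, 3 SD over mean compound inhibition, in both replicates (cut at about 43% in these data); inconclusive = above the limit in only one replicate; inactive = at or below the limit in both replicates.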

Experiment: Restrictive medium S. cerevisiae growth inhibition, OD615, pilot screen of yeast lifespan reduction project, restrictive growth control (AID 706);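 note: modified DeaD lifespan yeast strain shifted to restrictive glucose medium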
Details: OD615, 48 h, at 10 µM, hits give high values
How it was run: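 Material: engineered S. cerevisiae DeaD strain / Medium: glucose-based CSMM-D restrictive medium / Compound: single dose of 10 µM compound final, 0.25% DMSO / Timing: 4 h pre-incubation, 48 h exposure at 30 °C / Technique: OD615 absorbance reading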
In the case of `CCN1C(=O)CSc2ccc(C(=O)OC)cc21`, the growth inhibition is reported as -12.7% (inactive). With `CN(C(=O)c1ccc(=O)[nH]c1)C1(C(=O)NC2CCCCC2)CCCCC1` the growth inhibition was -8.31% (inactive). For `CCN1CCCC1CNC(=O)Cn1cnc2sc(C)c(S(=O)(=O)N3CCC(C)CC3)c2c1=O` (stereo not given), the growth inhibition was -14.6% (inactive). With `CC1(C)CC(=O)c2cc(C(=O)N3CCN(CCO)CC3)c(=O)n(-c3ccc(Cl)cc3)c2C1` the growth inhibition was -25.4% (inactive). For `CCOc1cc(/C=N/n2cnnc2)ccc1OCC(=O)Nc1ccccc1OC`, the growth inhibition was 0.62% (inactive). In the case of `Cc1c(NC2=C(Cl)C(=O)N(c3ccccc3)C2=O)c(=O)n(-c2ccccc2)n1C`, the growth inhibition is reported as 28.3% (inactive). For `CCOC(=O)COc1cc2c(C(=O)OCC)c(C)oc2cc1Br`, the growth inhibition was -2.66% (inactive). For `Cc1ccc(NC2=CC(=O)CC(c3ccco3)C2)c(N)c1` (stereo not given), the growth inhibition was 5.45% (inactive). With `Cc1ccc(-c2nn3c(C)nnc3s2)cc1NC(=O)c1ccco1` the growth inhibition was 25.2% (inactive). In the case of `CCCCn1c(C(C)NC(=O)COC)nc2ccccc21` (stereo not given), the growth inhibition is reported as 1.68% (inactive). In the case of `CCCCNC(=O)CS(=O)Cc1nc(-c2cccs2)oc1C` (stereo not given), the growth inhibition is reported as 21.5% (inactive). With `COc1ccc(-c2noc(Cc3ccccc3OC)n2)cc1` the growth inhibition was -10.5% (inactive). With `O=C(NC1CCCCCC1)C1CCN(S(=O)(=O)c2cccc3cccnc23)CC1` the growth inhibition was 6.42% (inactive). In the case of `Cc1ccsc1C1C2=C(CC(C)(C)CC2=O)Nc2ncnn21` (stereo not given), the growth inhibition is reported as 11.9% (inactive). In the case of `O=C(OC1CCCCC1)c1ccc(NC(=O)c2ccco2)cc1`, the growth inhibition is reported as -7.55% (inactive). With `Cc1c(NC(=O)Oc2ccccc2)sc(=S)n1C` the growth inhibition was 34.4% (inactive). With `CCCC(=O)NCCCc1nc2ccccc2n1CC` the growth inhibition was 0.985% (inactive). For `CCC(=O)Nc1c2c(nn1-c1ccc(F)cc1)CS(=O)C2` (stereo not given), the growth inhibition was 1.07% (inactive). In the case of `O=C(c1cc(C2CC2)on1)N1CCOCC1`, the growth inhibition is reported as -0.575% (inactive). In the case of `COC(=O)c1ccc(NC(=O)c2cnc3scc(C)n3c2=O)cc1`, the growth inhibition is reported as -13.3% (inactive). For `Cc1ccnc(Nc2nc3ccccc3o2)n1`, the growth inhibition was 24.6% (inactive). With `NC(=O)c1ccsc1NC(=O)C1CC1` the growth inhibition was 0.175% (inactive). For `Cn1c(=O)[nH]c(=O)c2c1nc(CN1CCOCC1)n2Cc1ccc(F)cc1`, the growth inhibition was -18.4% (inactive). With `CCOc1ccc(N(CC(=O)Nc2ccc(OC)cc2)S(=O)(=O)c2c(C)noc2C)cc1` the growth inhibition was -2.61% (inactive). For `COCCn1c(=O)[nH]c2cc(C(=O)NCC3CCCO3)ccc2c1=O` (stereo not given), the growth inhibition was -1.18% (inactive). For `CCOC(=O)c1ccc(NC(=O)CSc2nnc(Cn3c(=O)sc4ccccc43)n2C)cc1`, the growth inhibition was 12% (inactive). For `COc1ccc(N(CC(=O)NCc2ccc3c(c2)OCO3)S(=O)(=O)c2c(C)nn(C)c2C)cc1`, the growth inhibition was -3.47% (inactive). With `CCOC(=O)C1CCN(c2c(N3CCN(Cc4ccccc4)CC3)c(=O)c2=O)CC1` the growth inhibition was -4.49% (inactive). In the case of `COc1ccc(NC(=O)C(c2ccccc2)N(C)C(=O)c2cnccn2)cc1` (stereo not given), the growth inhibition is reported as -12.6% (inactive). With `c1cnn(-c2nc(N3CCOCC3)nc(N3CCOCC3)n2)c1` the growth inhibition was 7.23% (inactive). In the case of `O=C(NCCCN1CCN(c2ccccc2F)CC1)C1CCCN(S(=O)(=O)c2cnc[nH]2)C1` (stereo not given), the growth inhibition is reported as 2.15% (inactive). With `CCOc1ccc(N2CC(=O)SC2=S)cc1` the growth inhibition was -0.73% (inactive). With `O=C(NCCC1=CCCCC1)NC1CCCCC1` the growth inhibition was 8.29% (inactive). With `CCCCNC(=O)Nc1cc(C(=O)OC)ccc1C` the growth inhibition was -14.2% (inactive). With `Cc1cccc(-c2nnc(-c3ccccc3)o2)c1` the growth inhibition was -3.2% (inactive). In the case of `O=C1CCC(=O)N1c1ccc(CSc2nc3ccccc3[nH]2)cc1`, the growth inhibition is reported as -2.19% (inactive). In the case of `CCCSc1nnc(Cn2c(=O)sc3ccccc32)n1C`, the growth inhibition is reported as -38% (inactive). For `C=CCSC1=N/C(=C\c2ccc3c(c2)OCO3)C(=O)S1`, the growth inhibition was -9.09% (inactive). For `COc1ccc(OC)c2c1sc(=NC(=O)C(C)C)n2C`, the growth inhibition was 17.4% (inactive). In the case of `CCN(CC)c1cc(C)c2cc(NC(=O)CNC(C)=O)ccc2n1`, the growth inhibition is reported as -8.29% (inactive).

Experiment: viability gain of MRP-1-high H69AR cells under doxorubicin, pilot screen, MRP-1 activator project, CellTiter-Glo, duplicate (AID 807;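 active = viability increase at or above a cutoff of the median across tested compounds plus 3 SD, cut at about 8.5% in these data, passing the limit was not always enough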;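 note: compound pretreatment 18-22 h then 72 h combined with doxorubicin; 0% = doxorubicin alone and 100% = vehicle without doxorubicin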)
Details: H69AR viability with doxorubicin, CellTiter-Glo luminescence; at 10 µM; hits give high values
In the case of `CCN1C(=O)CSc2ccc(C(=O)OC)cc21`, the viability increase is reported as -1.33% (inactive). For `CN(C(=O)c1ccc(=O)[nH]c1)C1(C(=O)NC2CCCCC2)CCCCC1`, the viability increase was -0.61% (inactive). For `CCN1CCCC1CNC(=O)Cn1cnc2sc(C)c(S(=O)(=O)N3CCC(C)CC3)c2c1=O` (stereo not given), the viability increase was -4.44% (inactive). For `CC1(C)CC(=O)c2cc(C(=O)N3CCN(CCO)CC3)c(=O)n(-c3ccc(Cl)cc3)c2C1`, the viability increase was -0.93% (inactive). For `CCOc1cc(/C=N/n2cnnc2)ccc1OCC(=O)Nc1ccccc1OC`, the viability increase was -1.37% (inactive). In the case of `Cc1c(NC2=C(Cl)C(=O)N(c3ccccc3)C2=O)c(=O)n(-c2ccccc2)n1C`, the viability increase is reported as -6.66% (inactive). For `CCOC(=O)COc1cc2c(C(=O)OCC)c(C)oc2cc1Br`, the viability increase was -2.07% (inactive). With `Cc1ccc(NC2=CC(=O)CC(c3ccco3)C2)c(N)c1` (stereo not given) the viability increase was -4.41% (inactive). For `Cc1ccc(-c2nn3c(C)nnc3s2)cc1NC(=O)c1ccco1`, the viability increase was -5.34% (inactive). In the case of `CCCCn1c(C(C)NC(=O)COC)nc2ccccc21` (stereo not given), the viability increase is reported as -0.01% (inactive). In the case of `CCCCNC(=O)CS(=O)Cc1nc(-c2cccs2)oc1C` (stereo not given), the viability increase is reported as -0.37% (inactive). With `COc1ccc(-c2noc(Cc3ccccc3OC)n2)cc1` the viability increase was 1.93% (inactive). For `O=C(NC1CCCCCC1)C1CCN(S(=O)(=O)c2cccc3cccnc23)CC1`, the viability increase was 2.08% (inactive). For `Cc1ccsc1C1C2=C(CC(C)(C)CC2=O)Nc2ncnn21` (stereo not given), the viability increase was -4.49% (inactive). With `O=C(OC1CCCCC1)c1ccc(NC(=O)c2ccco2)cc1` the viability increase was -2.73% (inactive). For `Cc1c(NC(=O)Oc2ccccc2)sc(=S)n1C`, the viability increase was -3.22% (inactive). For `CCCC(=O)NCCCc1nc2ccccc2n1CC`, the viability increase was 0.81% (inactive). In the case of `CCC(=O)Nc1c2c(nn1-c1ccc(F)cc1)CS(=O)C2` (stereo not given), the viability increase is reported as 0.7% (inactive). With `O=C(c1cc(C2CC2)on1)N1CCOCC1` the viability increase was 0.15% (inactive). For `COC(=O)c1ccc(NC(=O)c2cnc3scc(C)n3c2=O)cc1`, the viability increase was 1.67% (inactive). In the case of `Cc1ccnc(Nc2nc3ccccc3o2)n1`, the viability increase is reported as -4.36% (inactive). For `NC(=O)c1ccsc1NC(=O)C1CC1`, the viability increase was -2.38% (inactive). For `Cn1c(=O)[nH]c(=O)c2c1nc(CN1CCOCC1)n2Cc1ccc(F)cc1`, the viability increase was -3.24% (inactive). In the case of `CCOc1ccc(N(CC(=O)Nc2ccc(OC)cc2)S(=O)(=O)c2c(C)noc2C)cc1`, the viability increase is reported as -3.3% (inactive). With `COCCn1c(=O)[nH]c2cc(C(=O)NCC3CCCO3)ccc2c1=O` (stereo not given) the viability increase was -0.04% (inactive). In the case of `CCOC(=O)c1ccc(NC(=O)CSc2nnc(Cn3c(=O)sc4ccccc43)n2C)cc1`, the viability increase is reported as -2.6% (inactive). For `COc1ccc(N(CC(=O)NCc2ccc3c(c2)OCO3)S(=O)(=O)c2c(C)nn(C)c2C)cc1`, the viability increase was -2.86% (inactive). In the case of `CCOC(=O)C1CCN(c2c(N3CCN(Cc4ccccc4)CC3)c(=O)c2=O)CC1`, the viability increase is reported as -0.78% (inactive). In the case of `COc1ccc(NC(=O)C(c2ccccc2)N(C)C(=O)c2cnccn2)cc1` (stereo not given), the viability increase is reported as -1.52% (inactive). For `c1cnn(-c2nc(N3CCOCC3)nc(N3CCOCC3)n2)c1`, the viability increase was -5.18% (inactive). With `O=C(NCCCN1CCN(c2ccccc2F)CC1)C1CCCN(S(=O)(=O)c2cnc[nH]2)C1` (stereo not given) the viability increase was 1.39% (inactive). In the case of `CCOc1ccc(N2CC(=O)SC2=S)cc1`, the viability increase is reported as 1.09% (inactive). In the case of `O=C(NCCC1=CCCCC1)NC1CCCCC1`, the viability increase is reported as -0.3% (inactive). For `CCCCNC(=O)Nc1cc(C(=O)OC)ccc1C`, the viability increase was 0.11% (inactive). In the case of `Cc1cccc(-c2nnc(-c3ccccc3)o2)c1`, the viability increase is reported as -5.21% (inactive). For `O=C1CCC(=O)N1c1ccc(CSc2nc3ccccc3[nH]2)cc1`, the viability increase was 0.79% (inactive). In the case of `CCCSc1nnc(Cn2c(=O)sc3ccccc32)n1C`, the viability increase is reported as -2.24% (inactive). In the case of `C=CCSC1=N/C(=C\c2ccc3c(c2)OCO3)C(=O)S1`, the viability increase is reported as -5.28% (inactive). For `COc1ccc(OC)c2c1sc(=NC(=O)C(C)C)n2C`, the viability increase was -3.34% (inactive). In the case of `CCN(CC)c1cc(C)c2cc(NC(=O)CNC(C)=O)ccc2n1`, the viability increase is reported as -2.37% (inactive).
